In ChEMBL document CHEMBL3593207, “Imidazole clubbed 1,3,4-oxadiazole derivatives as potential antifungal agents” (2015):
Converted amounts (≈) assume the structure as drawn.

Legend:
Format in all cases: functional
[1] = tested on: Candida tropicalis; assay: Inhibition of ergosterol biosynthesis in Candida tropicalis ATCC 750 assessed as ergosterol content at MIC after 16 hrs by spectrophotometer analysis; parameters: scale not given: the % may be the effect or the level left
Summary of the method: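 Cells were harvested, washed, and wet pellet weight recorded. Pellets were saponified in 3 mL 25% alcoholic KOH at 85 °C for 1 h, then sterols extracted into n-heptane. Ergosterol is expressed relative to untreated control cells.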

[2] = tested on: Candida albicans; assay: Antifungal activity against clinical isolates of Candida albicans 2323 at half MIC after 48 hrs by disc diffusion assay
Summary of the method: (§1)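 Cells (10^3 cells ml−1) grown in YPD were mixed into molten agar (~40 °C) and poured into 100-mm plates. Filter discs (4 mm) were spotted with 10 µl of compound at 1/2 × MIC, MIC or 2 × MIC. Fluconazole and 1% DMSO were the controls. Plates were incubated at 37 °C for 48 h and inhibition zone diameters recorded in mm.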

[3] = tested on: Candida albicans; assay: Inhibition of ergosterol biosynthesis in Candida albicans ATCC 10261 assessed as ergosterol content at MIC after 16 hrs by spectrophotometer analysis; parameters: scale not given: the % may be the effect or the level left
Summary of the method: (§2)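 Cells were pelleted and washed, and wet weight taken. Pellets were saponified in 25% alcoholic KOH at 85 °C for 1 h. Sterols were extracted into n-heptane/water. Ergosterol content is expressed relative to untreated control cells.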

[4] = tested on: Candida tropicalis; assay: Antifungal activity against Candida tropicalis ATCC 750 at half MIC after 48 hrs by disc diffusion assay; summary of the method: as §1
[5] = tested on: Candida albicans; assay: Antifungal activity against Candida albicans ATCC 10261 at half MIC after 48 hrs by disc diffusion assay; summary of the method: as §1
[6] = tested on: Candida albicans; assay: Antifungal activity against clinical isolates of Candida albicans 2323 at 2 times MIC after 48 hrs by disc diffusion assay; summary of the method: as §1
[7] = tested on: Candida tropicalis; assay: Inhibition of ergosterol biosynthesis in Candida tropicalis 2356 assessed as ergosterol content at MIC after 16 hrs by spectrophotometer analysis; parameters: scale not given: the % may be the effect or the level left; summary of the method: as §2
[8] = tested on: Candida albicans; assay: Antifungal activity against clinical isolates of Candida albicans 2323 at MIC after 48 hrs by disc diffusion assay; summary of the method: as §1
[9] = tested on: Candida albicans; assay: Inhibition of ergosterol biosynthesis in Candida albicans 2323 assessed as ergosterol content at MIC after 16 hrs by spectrophotometer analysis; parameters: scale not given: the % may be the effect or the level left; summary of the method: as §2
[10] = tested on: Candida albicans; assay: Antifungal activity against clinical isolates of Candida albicans 2367 by broth microdilution assay
Summary of the method: (§3)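 CLSI M27-A3 broth microdilution. Compounds diluted to 1 mg/ml in 1% DMSO. Fluconazole (1 mg/ml) served as positive control, 1% DMSO as vehicle control, with media and culture controls. Triplicate at each concentration, repeated thrice. Inocula came from YPDA stocks subcultured in broth for 48 h at 37 °C.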

[11] = tested on: Candida albicans; assay: Antifungal activity against clinical isolates of Candida albicans 2779 at 2 times MIC after 48 hrs by disc diffusion assay; summary of the method: as §1
[12] = tested on: Candida tropicalis; assay: Antifungal activity against Candida tropicalis ATCC 750 by broth microdilution assay; summary of the method: as §3
[13] = tested on: Candida tropicalis; assay: Inhibition of ergosterol biosynthesis in Candida tropicalis ATCC 750 assessed as ergosterol content at 1/2 MIC after 16 hrs by spectrophotometer analysis; parameters: scale not given: the % may be the effect or the level left; summary of the method: as §2
[14] = tested on: Candida albicans; assay: Antifungal activity against Candida albicans ATCC 10261 at 2 times MIC after 48 hrs by disc diffusion assay; summary of the method: as §1
[15] = tested on: Candida tropicalis; assay: Antifungal activity against clinical isolates of Candida tropicalis 2356 by broth microdilution assay; summary of the method: as §3
[16] = tested on: Candida tropicalis; assay: Antifungal activity against clinical isolates of Candida tropicalis 2029 at 2 times MIC after 48 hrs by disc diffusion assay; summary of the method: as §1
[17] = tested on: Candida albicans; assay: Antifungal activity against clinical isolates of Candida albicans 2779 at MIC after 48 hrs by disc diffusion assay; summary of the method: as §1
[18] = tested on: Candida albicans; assay: Inhibition of ergosterol biosynthesis in Candida albicans 2779 assessed as ergosterol content at 1/2 MIC after 16 hrs by spectrophotometer analysis; parameters: scale not given: the % may be the effect or the level left; summary of the method: as §2
[19] = tested on: Candida tropicalis; assay: Inhibition of ergosterol biosynthesis in Candida tropicalis 2029 assessed as ergosterol content at 1/2 MIC after 16 hrs by spectrophotometer analysis; parameters: scale not given: the % may be the effect or the level left; summary of the method: as §2
[20] = tested on: Candida tropicalis; assay: Antifungal activity against clinical isolates of Candida tropicalis 2356 at MIC after 48 hrs by disc diffusion assay; summary of the method: as §1
[21] = tested on: Candida tropicalis; assay: Antifungal activity against clinical isolates of Candida tropicalis 2029 by broth microdilution assay; summary of the method: as §3
[22] = tested on: Candida tropicalis; assay: Inhibition of ergosterol biosynthesis in Candida tropicalis 2356 assessed as ergosterol content at 1/2 MIC after 16 hrs by spectrophotometer analysis; parameters: scale not given: the % may be the effect or the level left; summary of the method: as §2
[23] = tested on: Candida tropicalis; assay: Antifungal activity against clinical isolates of Candida tropicalis 2356 at 2 times MIC after 48 hrs by disc diffusion assay; summary of the method: as §1
[24] = tested on: Candida tropicalis; assay: Antifungal activity against clinical isolates of Candida tropicalis 2029 at MIC after 48 hrs by disc diffusion assay; summary of the method: as §1
[25] = tested on: Candida albicans; assay: Antifungal activity against clinical isolates of Candida albicans 2779 at half MIC after 48 hrs by disc diffusion assay; summary of the method: as §1
[26] = tested on: Candida tropicalis; assay: Inhibition of ergosterol biosynthesis in Candida tropicalis 2029 assessed as ergosterol content at MIC after 16 hrs by spectrophotometer analysis; parameters: scale not given: the % may be the effect or the level left; summary of the method: as §2
[27] = tested on: Candida albicans; assay: Antifungal activity against clinical isolates of Candida albicans 2323 by broth microdilution assay; summary of the method: as §3
[28] = tested on: Candida albicans; assay: Antifungal activity against Candida albicans ATCC 10261 at MIC after 48 hrs by disc diffusion assay; summary of the method: as §1
[29] = tested on: Candida albicans; assay: Inhibition of ergosterol biosynthesis in Candida albicans ATCC 10261 assessed as ergosterol content at 1/2 MIC after 16 hrs by spectrophotometer analysis; parameters: scale not given: the % may be the effect or the level left; summary of the method: as §2
[30] = tested on: Candida albicans; assay: Antifungal activity against clinical isolates of Candida albicans 2367 at 2 times MIC after 48 hrs by disc diffusion assay; summary of the method: as §1
[31] = tested on: Candida albicans; assay: Inhibition of ergosterol biosynthesis in Candida albicans 2367 assessed as ergosterol content at 1/2 MIC after 16 hrs by spectrophotometer analysis; parameters: scale not given: the % may be the effect or the level left; summary of the method: as §2
[32] = tested on: Candida albicans; assay: Antifungal activity against clinical isolates of Candida albicans 2367 at half MIC after 48 hrs by disc diffusion assay; summary of the method: as §1
[33] = tested on: Candida albicans; assay: Antifungal activity against clinical isolates of Candida albicans 2367 at MIC after 48 hrs by disc diffusion assay; summary of the method: as §1
[34] = tested on: Candida tropicalis; assay: Antifungal activity against Candida tropicalis ATCC 750 at MIC after 48 hrs by disc diffusion assay; summary of the method: as §1
[35] = tested on: Candida tropicalis; assay: Antifungal activity against clinical isolates of Candida tropicalis 2029 at half MIC after 48 hrs by disc diffusion assay; summary of the method: as §1
[36] = tested on: Candida tropicalis; assay: Antifungal activity against clinical isolates of Candida tropicalis 2356 at half MIC after 48 hrs by disc diffusion assay; summary of the method: as §1
[37] = tested on: Candida albicans; assay: Inhibition of ergosterol biosynthesis in Candida albicans 2779 assessed as ergosterol content at MIC after 16 hrs by spectrophotometer analysis; parameters: scale not given: the % may be the effect or the level left; summary of the method: as §2
[38] = tested on: Candida tropicalis; assay: Antifungal activity against Candida tropicalis ATCC 750 at 2 times MIC after 48 hrs by disc diffusion assay; summary of the method: as §1
[39] = tested on: Candida albicans; assay: Cytotoxicity against clinical isolates of Candida albicans 2779 at 1/4 MIC after 24 hrs by WST1 assay
Summary of the method: (§4)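 Candida cells were exposed to MIC and sub-MIC levels for 24 h in microplates, then to WST-1/CEC dye for 30 min at 37 °C. Plates were shaken 1 min and the reaction stopped with 1% SDS. Formazan was read at 450 nm. % cytotoxicity = 100 × (cell control − experimental)/cell control. Triplicates, mean ± SD.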

[40] = tested on: Candida albicans; assay: Antifungal activity against clinical isolates of Candida albicans 2779 by broth microdilution assay; summary of the method: as §3
[41] = tested on: Candida albicans; assay: Cytotoxicity against clinical isolates of Candida albicans 2323 at MIC after 24 hrs by WST1 assay; summary of the method: as §4
[42] = tested on: Candida tropicalis; assay: Cytotoxicity against clinical isolates of Candida tropicalis 2029 at MIC after 24 hrs by WST1 assay; summary of the method: as §4
[43] = tested on: Candida albicans; assay: Inhibition of ergosterol biosynthesis in Candida albicans 2323 assessed as ergosterol content at 1/2 MIC after 16 hrs by spectrophotometer analysis; parameters: scale not given: the % may be the effect or the level left; summary of the method: as §2
[44] = tested on: Candida albicans; assay: Antifungal activity against Candida albicans ATCC 10261 by broth microdilution assay; summary of the method: as §3
[45] = tested on: Candida albicans; assay: Inhibition of ergosterol biosynthesis in Candida albicans 2367 assessed as ergosterol content at MIC after 16 hrs by spectrophotometer analysis; parameters: scale not given: the % may be the effect or the level left; summary of the method: as §2

Q: With `CCc1ccnc(-c2nccn2Cc2nnc(-c3ccccc3OC(C)=O)o2)c1` as the molecule, how does the Activity [1] read?
A: Its Activity is 100%.

Q: And the “inhibition zone (IZ)” value [2]?
A: The value was 2 mm.

Q: What about the Activity [3] of the same molecule?
A: Its Activity is 100%.

Q: What about the “inhibition zone (IZ)” value [4] of the same molecule?
A: The value was 3 mm.

Q: And the “inhibition zone (IZ)” value [5]?
A: The value was 5 mm.

Q: What about the “inhibition zone (IZ)” value [6] of the same molecule?
A: Its value is 11 mm.

Q: And the Activity [7]?
A: The Activity was 91%.

Q: And the “inhibition zone (IZ)” value [8]?
A: Its value is 6 mm.

Q: And the Activity [9]?
A: Its Activity is 91%.

Q: What about the MIC [10] of the same molecule?
A: The MIC was 8 µg/mL (≈ 20.5 µM).

Q: And the “inhibition zone (IZ)” value [11]?
A: The value was 13 mm.

Q: And the MIC [12]?
A: The MIC was 4 µg/mL (≈ 10.3 µM).

Q: What about the Activity [13] of the same molecule?
A: Its Activity is 47%.

Q: And the “inhibition zone (IZ)” value [14]?
A: The value was 16 mm.

Q: And the MIC [15]?
A: Its MIC is 32 µg/mL (≈ 82.2 µM).

Q: What about the “inhibition zone (IZ)” value [16] of the same molecule?
A: Its value is 10 mm.

Q: And the “inhibition zone (IZ)” value [17]?
A: Its value is 11 mm.

Q: And the Activity [18]?
A: Its Activity is 52%.

Q: And the Activity [19]?
A: Its Activity is 53%.

Q: And the “inhibition zone (IZ)” value [20]?
A: Its value is 6 mm.

Q: And the MIC [21]?
A: The MIC was 16 µg/mL (≈ 41.1 µM).

Q: What about the Activity [22] of the same molecule?
A: The Activity was 48%.

Q: And the “inhibition zone (IZ)” value [23]?
A: The value was 11 mm.

Q: And the “inhibition zone (IZ)” value [24]?
A: The value was 5 mm.

Q: And the “inhibition zone (IZ)” value [25]?
A: The value was 3 mm.

Q: And the Activity [26]?
A: Its Activity is 87%.

Q: What about the MIC [27] of the same molecule?
A: Its MIC is 16 µg/mL (≈ 41.1 µM).

Q: And the “inhibition zone (IZ)” value [28]?
A: Its value is 11 mm.

Q: What about the Activity [29] of the same molecule?
A: Its Activity is 51%.

Q: What about the “inhibition zone (IZ)” value [30] of the same molecule?
A: Its value is 12 mm.

Q: What about the Activity [31] of the same molecule?
A: The Activity was 52%.

Q: And the “inhibition zone (IZ)” value [32]?
A: Its value is 3 mm.

Q: What about the “inhibition zone (IZ)” value [33] of the same molecule?
A: Its value is 8 mm.

Q: What about the “inhibition zone (IZ)” value [34] of the same molecule?
A: The value was 9 mm.

Q: What about the “inhibition zone (IZ)” value [35] of the same molecule?
A: Its value is 1 mm.

Q: What about the “inhibition zone (IZ)” value [36] of the same molecule?
A: The value was 2 mm.

Q: What about the Activity [37] of the same molecule?
A: Its Activity is 93%.

Q: And the “inhibition zone (IZ)” value [38]?
A: Its value is 14 mm.

Q: And the Activity [39]?
A: Its Activity is 7.31%.

Q: What about the MIC [40] of the same molecule?
A: Its MIC is 16 µg/mL (≈ 41.1 µM).

Q: What about the Activity [41] of the same molecule?
A: The Activity was 60.62%.

Q: What about the Activity [42] of the same molecule?
A: Its Activity is 60.62%.

Q: And the Activity [43]?
A: The Activity was 42%.

Q: And the MIC [44]?
A: Its MIC is 2 µg/mL (≈ 5.14 µM).

Q: And the Activity [45]?
A: Its Activity is 89%.
